From ChEMBL document CHEMBL2169845 (J Med Chem, 2012)
Active and inactive are the calls of the source.

Experiments:
[1] = system: NCI-H146; experiment: Induction of apoptosis in human NCI-H146 cells assessed as caspase 3 activation at 30 nM after 24 hrs by Western blot analysis; assay type: functional, cell-based
How it was run: (§1)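 H146 cells treated for 24 hr, then lysed on ice for 20 min in RIPA buffer with PMSF and protease inhibitors. Cleared lysates normalized by protein assay and run on 4–20% SDS-PAGE, then blotted to PVDF. Probed with rabbit antibodies to PARP and caspase-3 (cleaved forms detected), GAPDH as loading control, with HRP chemiluminescence detection.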

[2] = system: NCI-H146; experiment: Induction of apoptosis in human NCI-H146 cells assessed as PARP cleavage at 30 nM after 24 hrs by Western blot analysis; assay type: functional, cell-based; how it was run: as §1
[3] = system: NCI-H146; experiment: Induction of apoptosis in human NCI-H146 cells assessed as cell viability at 30 to 100 nM after 24 hrs by trypan blue exclusion assay; assay type: functional
How it was run: (§2)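 H146 cells exposed to a range of compound concentrations for 24 hr, then harvested and stained with trypan blue. Cells staining blue or looking morphologically unhealthy were scored as dead. At least 100 cells counted per sample.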

[4] = system: NCI-H146; experiment: Induction of apoptosis in human NCI-H146 cells assessed as cell viability after 24 hrs by trypan blue exclusion assay; assay type: functional, cell-based; how it was run: as §2
[5] = Inhibition of c-terminally truncated N-terminal 8xHis-tagged human Bcl-xL deletion mutant expressed in Escherichia coli BL21 (DE3) after 2 hrs by fluorescence polarization assay
[6] = Cytotoxicity against human NCI-H146 cells assessed as growth inhibition after 4 days by WST-8 assay; assay type: functional, cell-based; conditions: NCI-H146, 96 h
[7] = system: NCI-H1417; experiment: Cytotoxicity against human H1417 cells assessed as growth inhibition after 4 days by WST-8 assay; assay type: functional, cell-based; conditions: NCI-H1417, 96 h
[8] = biological target: T1, Apoptosis regulator Bcl-2 (Homo sapiens, UniProt P10415)
T1 sequence (P10415 whole entry): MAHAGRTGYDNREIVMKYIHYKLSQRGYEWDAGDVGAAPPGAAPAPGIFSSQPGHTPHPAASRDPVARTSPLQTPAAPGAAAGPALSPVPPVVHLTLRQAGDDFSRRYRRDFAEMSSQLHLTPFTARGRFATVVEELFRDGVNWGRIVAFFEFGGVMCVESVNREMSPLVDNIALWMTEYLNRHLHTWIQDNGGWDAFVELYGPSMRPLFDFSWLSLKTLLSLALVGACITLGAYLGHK

[9] = biological target: T1, Apoptosis regulator Bcl-2; experiment: Inhibition of N-terminal 6xHis-tagged human Bcl-2 expressed in Escherichia coli BL21 (DE3) after 2 hrs by fluorescence polarization assay
[10] = Antitumor activity against human NCI-H146 cells xenografted in SCID mouse assessed as tumor free incidence at 25 mg/kg, iv measured on day 58 post tumor implantation; assay type: functional
How it was run: (§3)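 SCID mice bearing H146 xenografts randomized at 40–110 mm3 tumor volume (mean 70 mm3), 8 per group. Dosed intravenously, daily, 5 days a week for 2 weeks, with a vehicle control group. Tumor size and body weight measured 3 times weekly during dosing and twice weekly afterwards. Tumor volumes reported as mean ± SEM.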

[11] = system: NCI-H146; experiment: Antitumor activity against human NCI-H146 cells xenografted in SCID mouse assessed as tumor regression at 25 mg/kg, iv administered 5 days per week for 2 weeks; assay type: functional, organism-based; design: dose 25 mg/kg; how it was run: as §3
[12] = system: NCI-H146; experiment: Induction of apoptosis in human NCI-H146 cells xenografted in SCID mouse assessed as caspase 3 cleavage at 25 mg/kg, iv after 3 to 24 hrs by Western blot analysis; assay type: functional, organism-based; design: dose 25 mg/kg
How it was run: (§4)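 SCID mice bearing H146 xenografts (100–200 mm3) received one i.v. dose, with a vehicle control group. Tumors harvested at 3, 6 and 24 h. PARP cleavage and caspase-3 cleavage assessed by Western blot.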

[13] = system: NCI-H146; experiment: Induction of apoptosis in human NCI-H146 cells xenografted in SCID mouse assessed as PARP cleavage at 25 mg/kg, iv after 3 to 6 hrs by Western blot analysis; assay type: functional, organism-based; design: dose 25 mg/kg; how it was run: as §4
[14] = system: Mus musculus; experiment: Toxicity in SCID mouse assessed as body weight loss at 50 mg/kg, iv administered 5 days per week for 2 weeks relative to vehicle-treated control; assay type: organism-based; design: dose 50 mg/kg, route intravenous; conditions: in vivo
How it was run: (§5)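 Tolerability tested in SCID mice given daily i.v. doses, 5 days a week for 2 weeks. Body weight loss tracked against a 10% threshold.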

[15] = system: Mus musculus; experiment: Toxicity in SCID mouse assessed as body weight loss at 25 mg/kg, iv administered 5 days per week for 2 weeks relative to vehicle-treated control; assay type: organism-based; design: dose 25 mg/kg, route intravenous; conditions: in vivo; how it was run: as §5
[16] = system: NCI-H146; experiment: Antitumor activity against human NCI-H146 cells xenografted in SCID mouse assessed as tumor free incidence at 25 mg/kg, iv measured on day 47 post tumor implantation; assay type: functional, organism-based; design: dose 25 mg/kg; how it was run: as §3
[17] = Toxicity in iv dosed SCID mouse administered 5 days per week for 2 weeks; assay type: organism-based; conditions: in vivo
[18] = system: NCI-H146; experiment: Induction of apoptosis in human NCI-H146 cells assessed as caspase 3 activation at 10 nM after 24 hrs by Western blot analysis; assay type: functional, cell-based; how it was run: as §1
[19] = system: NCI-H146; experiment: Induction of apoptosis in human NCI-H146 cells assessed as PARP cleavage at 10 nM after 24 hrs by Western blot analysis; assay type: functional, cell-based; how it was run: as §1
[20] = system: NCI-H146; experiment: Induction of apoptosis in human NCI-H146 cells assessed as cell viability at 10 nM after 24 hrs by trypan blue exclusion assay; assay type: functional; conditions: NCI-H146, 24 h, read-out: Activity
How it was run: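 H146 small-cell lung cancer cells exposed to serial compound concentrations for 24 hr, then collected and stained with trypan blue. Blue-stained or morphologically unhealthy cells were scored as dead, with at least 100 cells counted per sample.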

IC50 [5]	Ki [8]	IC50 [9]	Compound	further results
–	–	–	CC1(C)CCC(c2ccc(Cl)cc2)=C(CN2CCN(c3ccc(C(=O)NS(=O)(=O)c4ccc(N[C@H](CCN5CCOCC5)CSc5ccccc5)c(S(=O)(=O)C(F)(F)F)c4)cc3)CC2)C1 [NAVITOCLAX]	Activity [1]: Active; Activity [2]: Active; Activity [3]: >50%; Activity [4]: Dose-dependent effect
3730 nM	–	–	Cc1c(C(=O)NCCCN2CCN(C)CC2)c(-c2cccc(N3CCN(c4ccc(NS(=O)(=O)c5ccccc5)cc4)CC3)c2)c(-c2ccc(Cl)cc2)n1C	–
–	–	–	CN(C)CC[C@H](CSc1ccccc1)Nc1ccc(S(=O)(=O)NC(=O)c2ccc(N3CCN(Cc4ccccc4-c4ccc(Cl)cc4)CC3)cc2)cc1[N+](=O)[O-] [ABT 737]	Activity [3]: >50%; Activity [4]: Dose-dependent effect
1990 nM	–	–	Cc1cccc(S(=O)(=O)Nc2ccc(N3CCN(c4cccc(-c5c(C(=O)NCCCN6CCN(C)CC6)c(C)n(C)c5-c5ccc(Cl)cc5)c4)CC3)cc2)c1	–
1650 nM	–	–	Cc1c(C(=O)NCCCN2CCN(C)CC2)c(-c2cccc(N3CCN(c4ccc(NS(=O)(=O)c5cccc(OC(F)(F)F)c5)cc4)CC3)c2)c(-c2ccc(Cl)cc2)n1C	–
1050 nM	–	–	Cc1c(C(=O)NCCCN2CCN(C)CC2)c(-c2cccc(N3CCN(c4ccc(NS(=O)(=O)c5cccc(OC(C)C)c5)cc4)CC3)c2)c(-c2ccc(Cl)cc2)n1C	–
6.3 nM	20 nM	78.2 nM	CCCCn1c(C)c(C(=O)O)c(-c2cccc(N3CCN(c4ccc(NS(=O)(=O)c5ccc(N[C@H](CCN6CCC(O)CC6)CSc6ccccc6)c(S(=O)(=O)C(F)(F)F)c5)cc4)CC3)c2)c1-c1ccc(Cl)cc1	IC50 [6]: 128 nM; IC50 [7]: 97 nM
1060 nM	–	–	Cc1c(C(=O)NCCCN2CCN(C)CC2)c(-c2cccc(N3CCN(c4ccc(NS(=O)(=O)c5cccc(Cl)c5)cc4)CC3)c2)c(-c2ccc(Cl)cc2)n1C	–
1040 nM	–	–	Cc1c(C(=O)NCCCN2CCN(C)CC2)c(-c2cccc(N3CCN(c4ccc(NS(=O)(=O)c5cccc(S(=O)(=O)C6CC6)c5)cc4)CC3)c2)c(-c2ccc(Cl)cc2)n1C	–
1950 nM	–	–	CCc1cccc(S(=O)(=O)Nc2ccc(N3CCN(c4cccc(-c5c(C(=O)NCCCN6CCN(C)CC6)c(C)n(C)c5-c5ccc(Cl)cc5)c4)CC3)cc2)c1	–
954 nM	–	–	CCS(=O)(=O)c1cccc(S(=O)(=O)Nc2ccc(N3CCN(c4cccc(-c5c(C(=O)NCCCN6CCN(C)CC6)c(C)n(C)c5-c5ccc(Cl)cc5)c4)CC3)cc2)c1	–
8.2 nM	7.5 nM	30.1 nM	CCCn1c(C)c(C(=O)O)c(-c2cccc(N3CCN(c4ccc(NS(=O)(=O)c5ccc(N[C@H](CCN6CCC(O)CC6)CSc6ccccc6)c(S(=O)(=O)C(F)(F)F)c5)cc4)CC3)c2)c1-c1ccc(Cl)cc1	IC50 [6]: 128 nM; IC50 [7]: 105 nM
12.1 nM	3.8 nM	15.6 nM	Cc1c(C(=O)O)c(-c2cccc(N3CCN(c4ccc(NS(=O)(=O)c5ccc(N[C@H](CCN6CCCCC6)CSc6ccccc6)c(S(=O)(=O)C(F)(F)F)c5)cc4)CC3)c2)c(-c2ccc(Cl)cc2)n1C	IC50 [6]: 133 nM; IC50 [7]: 171 nM
131 nM	–	–	Cc1c(C(=O)NCCCN2CCN(C)CC2)c(-c2cccc(N3CCN(c4ccc(NS(=O)(=O)c5cccc([N+](=O)[O-])c5)cc4)CC3)c2)c(-c2ccc(Cl)cc2)n1C	–
16.5 nM	1.7 nM	7.5 nM	Cc1c(C(=O)O)c(-c2cccc(N3CCN(c4ccc(NS(=O)(=O)c5ccc(N[C@H](CCN6CCC6)CSc6ccccc6)c(S(=O)(=O)C(F)(F)F)c5)cc4)CC3)c2)c(-c2ccc(Cl)cc2)n1C	IC50 [6]: 86 nM; IC50 [7]: 126 nM
10.8 nM	14.1 nM	55.2 nM	Cc1c(C(=O)O)c(-c2cccc(N3CCN(c4ccc(NS(=O)(=O)c5ccc(N[C@H](CCN6CCOCC6)CSc6ccccc6)c(S(=O)(=O)C(F)(F)F)c5)cc4)CC3)c2)c(-c2ccc(Cl)cc2)n1C	–
2160 nM	–	–	COc1cccc(S(=O)(=O)Nc2ccc(N3CCN(c4cccc(-c5c(C(=O)NCCCN6CCN(C)CC6)c(C)n(C)c5-c5ccc(Cl)cc5)c4)CC3)cc2)c1	–
10.5 nM	1.7 nM	7.7 nM	Cc1c(C(=O)O)c(-c2cccc(N3CCN(c4ccc(NS(=O)(=O)c5ccc(N[C@H](CCN6CC(O)C6)CSc6ccccc6)c(S(=O)(=O)C(F)(F)F)c5)cc4)CC3)c2)c(-c2ccc(Cl)cc2)n1C	IC50 [6]: 241 nM; IC50 [7]: 299 nM
3650 nM	–	–	CCOc1cccc(S(=O)(=O)Nc2ccc(N3CCN(c4cccc(-c5c(C(=O)NCCCN6CCN(C)CC6)c(C)n(C)c5-c5ccc(Cl)cc5)c4)CC3)cc2)c1	–
10.7 nM	1.8 nM	8.3 nM	Cc1c(C(=O)O)c(-c2cccc(N3CCN(c4ccc(NS(=O)(=O)c5ccc(N[C@H](CCN6CCCC6)CSc6ccccc6)c(S(=O)(=O)C(F)(F)F)c5)cc4)CC3)c2)c(-c2ccc(Cl)cc2)n1C	IC50 [6]: 87 nM; IC50 [7]: 106 nM
499 nM	–	–	Cc1c(C(=O)NCCCN2CCN(C)CC2)c(-c2cccc(N3CCN(c4ccc(NS(=O)(=O)c5cccc(Br)c5)cc4)CC3)c2)c(-c2ccc(Cl)cc2)n1C	–
5.1 nM	2.1 nM	9.2 nM	Cc1c(C(=O)O)c(-c2cccc(N3CCN(c4ccc(NS(=O)(=O)c5ccc(N[C@H](CCN(C)C)CSc6ccccc6)c(S(=O)(=O)C(F)(F)F)c5)cc4)CC3)c2)c(-c2ccc(Cl)cc2)n1C	–
21.8 nM	4.6 nM	18.6 nM	Cc1c(C(=O)O)c(-c2cccc(N3CCN(c4ccc(NS(=O)(=O)c5ccc(N[C@H](CCN6CCC(C)(O)CC6)CSc6ccccc6)c(S(=O)(=O)C(F)(F)F)c5)cc4)CC3)c2)c(-c2ccc(Cl)cc2)n1C	IC50 [6]: 171 nM; IC50 [7]: 179 nM
1310 nM	–	–	Cc1c(C(=O)NCCCN2CCN(C)CC2)c(-c2cccc(N3CCN(c4ccc(NS(=O)(=O)c5cccc(F)c5)cc4)CC3)c2)c(-c2ccc(Cl)cc2)n1C	–
744 nM	–	–	Cc1c(C(=O)NCCCN2CCN(C)CC2)c(-c2cccc(N3CCN(c4ccc(NS(=O)(=O)c5cccc(C(C)(C)C)c5)cc4)CC3)c2)c(-c2ccc(Cl)cc2)n1C	–
–	< 1 nM	–	Cc1c(C(=O)O)c(-c2cccc(N3CCN(c4ccc(NS(=O)(=O)c5ccc(N[C@H](CCN(C)C)CSc6ccccc6)c([N+](=O)[O-])c5)cc4)CC3)c2)c(-c2ccc(Cl)cc2)n1C	–
1920 nM	–	–	Cc1c(C(=O)NCCCN2CCN(C)CC2)c(-c2cccc(N3CCN(c4ccc(NS(=O)(=O)c5cccc(S(C)(=O)=O)c5)cc4)CC3)c2)c(-c2ccc(Cl)cc2)n1C	–

Compound	IC50 [5]	Ki [8]	IC50 [9]	further results
CCn1c(C)c(C(=O)O)c(-c2cccc(N3CCN(c4ccc(NS(=O)(=O)c5ccc(N[C@H](CCN6CCC(O)CC6)CSc6ccccc6)c(S(=O)(=O)C(F)(F)F)c5)cc4)CC3)c2)c1-c1ccc(Cl)cc1	6 nM	1.2 nM	5.4 nM	Activity [10]: 71%; Activity [11]: Active; Activity [12]: Active; Activity [13]: Active; Activity [14]: > 10%; Activity [15]: < 10%; Activity [16]: Active; MTD at 2 weeks [17]: 25 mg/kg; Activity [18]: Active; Activity [19]: Active; viability at 0.01 µM [20]: > 50%; Activity [4]: Dose-dependent effect; IC50 [6]: 22 nM; IC50 [7]: 21 nM
